The values below come from ChEMBL document CHEMBL3112410, “Reaction intermediate analogues as bisubstrate inhibitors of pantothenate synthetase” (Bioorg Med Chem, 2014).

Activity calls are given as the source filed them. The rule behind the calls is not given here.

Experiment [1] deals with Mycobacterium tuberculosis. The experiment is described as follows: Antimycobacterial activity against PanC deficient Mycobacterium tuberculosis H37RvMA assessed as growth inhibition up to 2 mM after 7 to 14 days. It counts as functional. The gist of the method: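 panC conditional knockdown (<5% wild-type PanC) grown to OD600 ~0.2 in 7H9 with Hyg 50 μg/mL, Km 25 μg/mL, Gm 5 μg/mL, diluted 500-fold. 2-fold serial dilutions from 4 mM starting concentration in 7H9 with half-strength antibiotics, with or without ATc (20 ng/mL) alone or ATc plus pantothenate (50 μg/mL). 37 °C, growth scored visually at 7, 10, 14 days.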

Experiment [2] has as its system Mycobacterium tuberculosis. The experiment is described as follows: Antimycobacterial activity against wild type Mycobacterium tuberculosis H37RvMA assessed as growth inhibition up to 250 uM after 7 to 14 days. It counts as functional. An outline of the steps: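 H37RvMA grown in 7H9 to OD600 ~0.2, diluted 500-fold into wells holding 2-fold serial compound dilutions (starting concentration 4 mM) in 7H9. Incubated at 37 °C. Growth was read by eye on days 7, 10 and 14.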

A further experiment deals with T1, Pantothenate synthetase (Mycobacterium tuberculosis, UniProt P9WIL5).
T1 sequence (P9WIL5 whole entry): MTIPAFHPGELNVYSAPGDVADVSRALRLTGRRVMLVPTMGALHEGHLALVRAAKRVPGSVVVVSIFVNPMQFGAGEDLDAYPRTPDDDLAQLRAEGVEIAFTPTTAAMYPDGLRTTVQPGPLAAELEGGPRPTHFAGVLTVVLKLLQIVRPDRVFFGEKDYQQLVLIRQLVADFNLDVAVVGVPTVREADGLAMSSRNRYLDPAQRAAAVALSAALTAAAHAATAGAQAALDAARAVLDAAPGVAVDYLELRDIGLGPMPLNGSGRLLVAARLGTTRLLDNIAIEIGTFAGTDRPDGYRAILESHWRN
The experiment is described as follows: Competitive inhibition of Mycobacterium tuberculosis recombinant PanC expressed in Escherichia coli BL21 (DE3) using pantoic acid and ATP as substrate by Michaelis-Menten equation analysis. The gist of the method:
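N-terminal His6 PanC (pET28b, BL21(DE3), Ni-NTA purified), 400 nM. Continuous MesG pyrophosphate-coupled assay with pyrophosphatase and purine nucleoside phosphorylase, A360, 25 °C. Buffer 100 mM HEPES pH 8.0, 10 mM MgCl2, up to 5% DMSO. Pantoic acid varied 50–300 μM at 2.6 mM ATP, 2.4 mM β-alanine, several fixed inhibitor levels, PanC-initiated. Initial rates fit to the competitive equation for Ki.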

Broadly, the Ki is a dissociation constant, usually derived from enzyme kinetics or from competition with a known ligand. As to `CC(C)(C)[C@@H](O)C(=O)NS(=O)(=O)OC[C@H]1C[C@@H](n2cnc3c(N)ncnc32)[C@H](O)[C@@H]1O`, the “growth inhibition (GI)” value in experiment [1] and in experiment [2] was “inactive” each time. Besides, on Pantothenate synthetase, the inhibition constant Ki was 870 nM.
In the case of `CC(C)(C)[C@@H](O)C(=O)NS(=O)(=O)OC[C@H]1O[C@@H](n2cnc3c(N)ncnc32)[C@H](F)[C@@H]1O`, the “growth inhibition (GI)” value in experiment [1] and in experiment [2] was “inactive” in each case. Also, the Ki at Pantothenate synthetase was found to be 990 nM.
In the case of `CC(C)(CO)[C@@H](O)CNS(=O)(=O)NC[C@H]1O[C@@H](n2cnc3c(N)ncnc32)[C@H](O)[C@@H]1O`, the “growth inhibition (GI)” value in experiment [1] and in experiment [2] was “inactive” in each case. Moreover, the Ki at Pantothenate synthetase turned out to be 3470 nM.
On to `CC(C)(C)[C@@H](O)C(=O)NS(=O)(=O)OC[C@H]1O[C@@H](n2cnc3c(N)ncnc32)[C@@H](O)[C@@H]1O`, for which the “growth inhibition (GI)” value in experiment [1] and in experiment [2] was “inactive” in each case. The inhibitory constant (Ki) at Pantothenate synthetase came to 1730 nM.
On to `CC(C)(C)[C@@H](O)C(=O)NS(=O)(=O)OC[C@H]1O[C@@H](n2cnc3c(N)ncnc32)[C@H](O)[C@@H]1O`, for which the “growth inhibition (GI)” value in experiment [1] and in experiment [2] was “inactive” in each case. Moreover, at Pantothenate synthetase, the inhibition constant (Ki) was 270 nM.
